Type in all cases: protein assay
For experiment [1], the target named is T1, S-adenosylmethionine synthetase (MAT 1 and MAT 2) (Rattus norvegicus, UniProt P13444+P18298). The experiment in a line: Compound was tested for inhibition constant with kidney form of M-T variants of Rat methionine adenosyltransferase when ATP was the variable substrate.
Experiment [2] concerns the target T1, S-adenosylmethionine synthetase (MAT 1 and MAT 2). The experiment in a line: Compound was tested for inhibition constant with kidney form of M-T variants of Rat methionine adenosyltransferase when Methionine was the variable substrate.
For experiment [3] the target is unchanged. The experiment in a line: Compound was tested for inhibition constant with kidney form of M-2 variants of Rat methionine adenosyltransferase when ATP was the variable substrate. A digest of the protocol:
(§1)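 Rat M-2 (normal tissue) isozyme. With methionine as the variable substrate, MgATP was fixed at 2 mM. With MgATP as the variable substrate, methionine was fixed at 60 µM. The MgATP KM was 0.14 mM. Ki values come from kinetic analysis of inhibition against each substrate.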

Experiment [4] shares this target. The experiment in a line: Compound was tested for inhibition constant with kidney form of M-2 variants of Rat methionine adenosyltransferase when Methionine was the variable substrate. A digest of the protocol: as §1

A word on the Ki: it is the equilibrium dissociation constant of an inhibitor or competing ligand from its target. A high value points to lower affinity. In the case of `Nc1ncnc2c1ncn2[C@@H]1O[C@H]([C@H](CSCCC(N)C(=O)O)OP(=O)(O)OP(=O)(O)NP(=O)(O)O)[C@@H](O)[C@H]1O` (some centres not stated), the Ki is 210 nM in experiment [1], 670 nM in experiment [2], 130 nM in experiment [3] and 650 nM in experiment [4].
The matching figures for `Nc1ncnc2c1ncn2[C@@H]1O[C@H]([C@H](CCSCCC(N)C(=O)O)OP(=O)(O)OP(=O)(O)NP(=O)(O)O)[C@@H](O)[C@H]1O` (some centres not stated): 410 nM, 2700 nM, 270 nM and 5400 nM.
The corresponding values for `Nc1ncnc2c1ncn2[C@@H]1O[C@H]([C@@H](CCSCCC(N)C(=O)O)OP(=O)(O)OP(=O)(O)NP(=O)(O)O)[C@@H](O)[C@H]1O` (some centres not stated) are 160 nM, 1100 nM, 110 nM and 2100 nM.

The values are drawn from ChEMBL document CHEMBL1124617, “Approaches to isozyme-specific inhibitors. 16. A novel methyl-C5' covalent adduct of L-ethionine and beta,gamma-imido-ATP as a potent multisubstrate inhibitor of rat methionine adenosyltransferases” (J Med Chem, 1989).
